Bioassay records deposited in PubChem BioAssay by several laboratories.
Compounds with a hit are over-represented: about 12% of the library has one in this group of screens.
MT stabilize HCS: microtubule stabilization, imaging screen; HeLa tubulin immunostaining HCS, 24 h; share of cells brighter than vehicle mean+2SD; % tubulin-high responders, % at 10 µM; 200,000 tested, 0.83% active;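 active = plate Z-score above 3 for both tubulin-high and condensed-nucleus cell shares, with cell loss under 80%, at 10 µM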;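 also: anti alpha tubulin signal scored within the nucleus-defined area of each cell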
CHOP inhibitor: blocks CHOP induction under ER stress; CHO-K1 CHOP-promoter luciferase, tunicamycin-induced, 15-18 h; inhibition, % at 10 µM; 220,000 tested, 3.8% active; AID 2732;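 active = compounds that reduced the stress-induced luciferase reporter signal by more than about 70% of percent inhibition, limit read from the data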;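 also: 0% = tunicamycin plus vehicle and 100% = wells without tunicamycin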
bCat nuc transl: alters nuclear translocation of beta-catenin in HeLa cells; immunofluorescence imaging; 190,000 tested, 0.3% active; nuclear translocation activity, % at 5 µM;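 active = nuclear translocation activity above 50% at 5 µM, with a well cell count of 50 or more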;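 also: per-cell ratio of nuclear to cytoplasmic median beta-catenin stain intensity; plate controls were DMSO negative control for no effect and GSK-3 inhibitor IX positive control for full effect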
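Test system: human HeLa cells, endogenous beta-catenin. Times: 24 h compound exposure, 37°C. Measured by: beta-catenin immunofluorescence imaging with DAPI.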
Autophagy HCS: alters autophagy in cells; calls only at 10 µM (by protocol); MEF GFP-LC3 puncta imaging; test concentration mostly 10 µM; 190,000 tested, 0.98% active;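 active = percentage of spot-positive cells more than 3 SD above its plate mean, without a fluorescence outlier flag or 80% toxicity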;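 also: spot-positive cell cutoff set from DMSO-treated cells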
Dynein transport: dynein cargo transport inhibition | 3617.4 mouse cells, GR-EGFP nuclear translocation imaging; test concentration mostly 20 µM; stimulated with dexamethasone, 1 µM; hits give low values | z-score, hits read low | 220,000 tested, 0.47% active | AID 1381;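 active = plate z-score of nuclear minus cytoplasmic receptor signal below a set negative limit, without overly bright fluorescence or cell loss, cut at about -3.5 in these data, passing the limit was not always enough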;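 also: z-score of nuclear minus cytoplasmic ring GR-EGFP intensity difference per well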
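Buffer or medium – tet-free medium with charcoal-stripped serum · Signal – automated 10x imaging of fixed Hoechst-stained cells · Also added – dexamethasone agonist, 1.0 µM final, for 30 min · Incubation – induction 48 h, compound 1 h, agonist 30 min · Read-out – GR-EGFP nuclear translocation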
Lmaj promast: inhibitors of Leishmania major promastigote growth | Leishmania major promastigotes, resazurin fluorescence viability | 200,000 tested, 9% active | inhibition, % at 10 µM; in the data active = inhibition above about 50%;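 also: promastigotes grown with compound for 44 hours at 28 °C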
Active calls of the source: *; i = inactive; nt = no result shown; + = active, no number.

SMILES	MT stabilize HCS	CHOP inhibitor	bCat nuc transl	Autophagy HCS	Dynein transport	Lmaj promast
Cc1ccc(C(c2nnnn2C2CCCC2)N2CCN3CCCC3C2)cc1 (centres undefined)	3.5	23.8	-1.6	i	-0.271	86.7*
NNc1nc2c(F)cccc2s1	4.3	-8.7	-1.3	i	-0.317	-2.7
COc1ccc(-c2nn(-c3ccccc3)cc2CNC(=O)c2cccc([N+](=O)[O-])c2)cc1	7.7	34.8	6.0	i	0.947	52.4*
O=C(N/N=C/c1ccccn1)c1cc(-c2ccccc2)nc2ccccc12	nt	2.7	-0.2	nt	2.36	nt
CCOC(=O)N1CCC(N2CCCC(C(=O)c3cc(F)ccc3OC)C2)CC1 (centres undefined)	4.7	15.2	2.8	i	-0.462	81.6*
CCOC(=O)C1=C(C)NC(C)=C(C(=O)OCC)C1C(=O)OCC(=O)N(C)C1CCS(=O)(=O)C1 (centres undefined)	1.8	3.0	1.2	i	-0.325	-4.5
Cc1cc(NC(=O)C2CC(=O)N(c3ccccc3)C2)no1 (centres undefined)	2.4	1.6	0.4	i	2.45	0.2
Cc1cc(NC(=O)CN2C(=O)NC(C)(c3ccc(OC(F)F)cc3)C2=O)no1 (centres undefined)	3.0	15.1	-1.3	i	1.45	1.4
Cc1cc(C)cc(C(=O)N2CC(C)SC2=Nc2cccc(S(=O)(=O)N(C)C)c2)c1 (centres undefined)	2.6	8.4	2.5	i	0.242	98.0*
COc1ccc2[nH]c(=O)c(CN(C(=O)c3ccco3)C(C)C)cc2c1	nt	-0.8	-0.4	nt	-0.759	nt
Cc1cc(Cl)c(OCCCNCc2ccccc2)c(Br)c1	1.8	-27.9	-0.7	i	-0.718	84.1*
COc1ccc(-c2cc(=O)c3ccccc3o2)cc1	nt	-4.4	0.8	nt	-0.858	nt
COC(=O)[C@@H]1C[C@]2(OC(=O)c3ccccc3)C=CC(=O)C[C@@H]2N1C(=O)OCc1ccccc1	3.3	-27.6	-4.7	i	-6.49*	100.3*
O=C(Oc1nsnc1N1CCOCC1)N1CCOCC1	2.8	71.3*	-9.5	i	1.81	9.0
CC(C)n1c(C(=O)OCC(=O)NCc2ccc3c(c2)OCO3)cc2occc21	2.4	-11.0	-1.7	i	-0.0413	-7.0
CC(C)(C)C(=O)n1nc(-c2ccccc2)oc1=O	2.9	70.0*	2.0	i	-0.877	-7.7
O=C(CN1CCN(c2ccc(F)cc2)CC1)c1ccc2c(c1)OCO2	2.3	18.5	0.8	i	0.479	88.5*
Cc1cc(Br)ccc1SCC(=O)OCC(=O)NCc1ccco1	nt	15.2	-1.4	nt	0.995	nt
O=C(CNC1CCN(Cc2ccccc2)CC1)Nc1ccc(S(=O)(=O)N2CCCCC2)cc1	nt	5.9	-0.5	nt	0.231	nt
O=C(O)c1ccc2c3c(cccc13)C(=O)N(c1ccccc1)C2=O	3.3	52.9	0.6	i	0.31	-4.1
CCOc1ccccc1NC(=O)c1ccc(Cl)c(NC(=O)CC(c2ccccc2)c2ccccc2)c1	3.0	1.2	-1.8	i	-0.927	70.2*
COc1cc(C2C(C#N)=C(N)N(Nc3ccccc3)C3=C2C(=O)CC(C)(C)C3)ccc1OCc1ccccc1 (centres undefined)	2.9	10.8	5.6	i	-1.02	100.0*
Cc1c(C(=O)N2CCN(c3ccccc3F)CC2)sc2ncn(CC(=O)N3CCOCC3)c(=O)c12	1.8	38.4	0.0	i	-0.213	-8.9
Clc1cccc(N/N=C(\Cc2nc3ccccc3[nH]2)c2ccccc2)c1	1.3	66.8	0.4	i	0.396	22.1
CCn1c2ccccc2c2cc(/C=N/NC(=O)c3cccc(C)c3)ccc21	29.6*	9.2	1.4	i	1.12	2.4
SMILES	MT stabilize HCS	CHOP inhibitor	bCat nuc transl	Autophagy HCS	Dynein transport	Lmaj promast
COc1ccc2occ(C(=O)c3coc4ccc(O)c(CN(C)C)c34)c2c1	2.3	-6.9	-1.3	i	-0.963	75.4*
O=C(NCC1CCCO1)C(c1ccncc1)N(Cc1cccs1)C(=O)CN1C(=O)c2ccccc2S1(=O)=O (centres undefined)	2.7	-1.2	-0.5	i	-0.355	-8.8
Cc1ccc(C)n1N1C(=O)/C(=C\c2ccc(Cl)cc2)SC1=S	2.8	40.0	-1.0	i	0.433	34.7
O=C(NCCN1CCCOC1=O)C(=O)NCCN1CCCOC1=O	nt	4.2	-0.5	nt	-0.902	nt
COc1ccc(NC(=S)N(CCCN2CCCCC2)Cc2cccs2)cc1	2.8	23.5	0.0	i	-0.0426	83.2*
CC(C)(C)c1ccc(C2(C)NC(=O)N(CC(=O)NCc3cccs3)C2=O)cc1 (centres undefined)	1.3	32.3	nt	i	-0.547	68.9*
COC(=O)c1ccc(NC(CC(C)C)C(=O)OC)c([N+](=O)[O-])c1 (centres undefined)	1.6	49.0	-1.9	i	0.0149	52.0*
CCOc1cc(C)c(C(C)C)cc1S(=O)(=O)n1cnc(C)c1	18.4*	19.1	-0.2	i	-0.683	25.8
CCN1CCN(c2cc(C)c3cc(NC(=S)NCCCN4CCc5ccccc5C4)ccc3n2)CC1	2.9	0.6	0.6	i	0.597	100.2*
Cn1c(NCc2ccccc2O)nc2ccccc21	2.9	-7.4	1.3	i	-0.212	5.7
O=C(Nc1cccc(C(F)(F)F)c1)C1CCCN1S(=O)(=O)c1cccc2cccnc12 (centres undefined)	4.6	57.4	nt	i	-0.327	83.5*
Cc1ccccc1NC(=S)N(Cc1cccnc1)Cc1ccco1	0.9	-9.5	0.6	i	-0.363	96.9*
O=C(CCN1C(=O)COc2ccccc21)NCc1cccnc1	2.5	-10.4	-0.5	i	-0.422	-3.1
CC(OC(=O)c1ccncc1)C(=O)NC1CCCC1 (centres undefined)	1.8	-9.9	-1.4	i	0.355	-3.6
CC(=O)c1ccc(N2CCN(C(=O)c3ccc4c(Cl)c5c(nc4c3)CCCC5)CC2)cc1	4.9	46.8	-1.7	i	-3.6*	11.7
O=C(Nc1ccc(-c2nc3cc(Cl)ccc3c(=O)o2)cc1)c1ccco1	5.7	-10.0	-0.6	i	0.199	2.2
Cc1ccc(NC(=S)N=Nc2c(O)[nH]c3ccccc23)cc1	4.5	68.8	11.0	i	-0.177	90.6*
O=C(O)c1ccc(COc2c(F)c(F)c(F)c(F)c2F)o1	3.0	1.3	-2.0	i	-0.302	-9.9
Cc1ccc(NS(=O)(=O)c2cc3c4c(cccc4c2)C(=O)NC3=O)cc1C	nt	44.7	3.0	nt	1.5	nt
O=S(=O)(c1ccccc1F)N1CCN(CC(O)c2ccccc2)CC1 (centres undefined)	3.5	13.5	-2.5	i	-0.288	-5.6
CN(Cc1cccs1)C(=O)CSc1nnnn1C	2.1	4.4	nt	i	0.25	-0.6
Cc1ccc(CCN2CC(C(=O)NCCCN3CCOCC3)CC2=O)cc1 (centres undefined)	3.6	-20.3	-6.4	i	1.31	-0.9
